{"data": "Assay results gathered from unrelated publications", "DHFR": "Dihydrofolate reductase (DHFR, Homo sapiens, UniProt P00374)", "Tmem97": "Sigma intracellular receptor 2 (Tmem97, Rattus norvegicus, UniProt Q5U3Y7)", "note": "Each line is one published result; the experiments were not run side by side."}
{"Compound": "C=CC(=O)N1CCC(COCC(=O)N2CCN(c3nc(-c4cnc(N)nc4C(F)F)nc(N4CCOC[C@@H]4C)n3)CC2)CC1", "target": "Calcium/calmodulin-dependent protein kinase type II subunit alpha (CAMK2A, Homo sapiens, UniProt Q9UQM7)", "test": "binding, competition with immobilised ligand", "setting": "1 µM", "measurement": "remaining binding", "value": "100%"}
{"Compound": "O=[N+]([O-])c1ccc(NC(=S)NN=Cc2ccc(N3CCCCC3)cc2)cc1", "target": "DHFR", "test": "enzyme activity, inhibitor", "setting": "500 µM", "measurement": "inhibition", "value": "90.6%"}
{"Compound": "CNc1ncc2c(/C=C/C(=O)N3CCC(OC)CC3)nn(Cc3cccc(C(F)(F)F)c3)c2n1", "target": "Activin receptor type-2B (ACVR2B, Homo sapiens, UniProt Q13705)", "test": "enzyme activity, inhibitor, radiometric", "setting": "1 µM", "measurement": "remaining activity", "value": "119%"}
{"Compound": "COc1cc(-c2cncc3c2CN(C)Cc2cc(N4CCNCC4)ccc2-3)cc(OC)c1OC", "target": "MAPK/MAK/MRK overlapping kinase (MOK, Homo sapiens, UniProt Q9UQ07)", "test": "enzyme activity, inhibitor", "setting": "1 µM", "measurement": "remaining activity", "value": "103%"}
{"Compound": "S=C(NCc1ccccc1)NN=Cc1ccc(N2CCCCC2)cc1", "target": "DHFR", "test": "enzyme activity, inhibitor", "setting": "500 µM", "measurement": "inhibition", "value": "82.8%"}
{"Compound": "COc1cc([C@@H]2c3cc4c(cc3[C@@H](O[C@@H]3O[C@@H]5CO[C@@H](C)O[C@H]5[C@H](O)[C@H]3O)[C@H]3COC(=O)[C@H]23)OCO4)cc(OC)c1O", "target": "DNA topoisomerase 2-alpha (TOP2A, Homo sapiens, UniProt P11388)", "test": "enzyme activity, inhibitor", "setting": "7.8 µM", "measurement": "inhibition", "value": "89.5%"}
{"Compound": "Cc1cc([C@@H](C)Nc2ccccc2C(=O)O)c2nc(N3CCC(F)(F)CC3)c(C#N)c(=O)n2c1", "target": "Serine/threonine-protein kinase PLK1 (PLK1, Homo sapiens, UniProt P53350)", "test": "binding, competition with immobilised ligand", "setting": "1 µM", "measurement": "remaining binding", "value": "100%"}
{"Compound": "COc1ccc2[nH]c3c(c2c1)[C@H]1C[C@@H]([C@H]3C)N(Cc2ccccc2)C[C@]1(C)O", "target": "Tmem97", "test": "ligand displacement, radioligand", "setting": "1 µM", "measurement": "inhibition", "value": "0%"}
{"Compound": "S=C(NN=Cc1ccc(N2CCCCC2)cc1)Nc1ccccc1", "target": "DHFR", "test": "enzyme activity, inhibitor", "setting": "500 µM", "measurement": "inhibition", "value": "90.1%"}
{"Compound": "CC(C)OC(=O)CNc1cccc(CN(Cc2ccc(-n3cccn3)cc2)S(=O)(=O)c2cccnc2)n1", "target": "Rho-associated protein kinase 2 (ROCK2, Homo sapiens, UniProt O75116)", "test": "enzyme activity, inhibitor", "setting": "10 µM", "measurement": "inhibition", "value": "≥ 50%"}
{"Compound": "S=C(NN=Cc1ccc(N2CCCCC2)cc1)Nc1c(Cl)cccc1Cl", "target": "DHFR", "test": "enzyme activity, inhibitor", "setting": "500 µM", "measurement": "inhibition", "value": "83.2%"}
{"Compound": "COc1ccc(CN2C[C@](C)(O)[C@@H]3C[C@H]2[C@@H](C)c2nc4ccccc4c(-c4ccccc4)c23)cc1", "target": "Tmem97", "test": "ligand displacement, radioligand", "setting": "1 µM", "measurement": "inhibition", "value": "0%"}
